≈ marks a conversion by molar mass, not a printed value. Calls of active or inactive are those of the source. The rule behind the calls is not given here.
Assays:
[1] = tested on: Felis catus; experiment: Effective dose for lowering blood pressure in anesthetized cat when administered intravenously; format: functional; details: iv
Summary of the method: (§1)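 Cats of either sex, 3–4 kg, under ether induction and chloralose (70 mg/kg iv). Compounds in distilled water or propylene glycol were given iv via the femoral vein at 0.01–10 mg/kg. Fall in mean arterial pressure read 10 min post-dose. ED20 taken graphically from the log dose-response curve, with doses run in triplicate.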

[2] = tested on: Canis familiaris; experiment: Dose required to produce 50 % increase in left ventricular dP/dt max in anesthetized dogs when administered intravenously; format: functional; details: Canis lupus familiaris, Heart left ventricle, iv
Summary of the method: (§2)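 Male mongrel dogs (10–18 kg), anesthetized with pentobarbital sodium 35 mg/kg iv, then infused with pentobarbitone 3–5 mg/kg per h, intubated and breathing spontaneously. Compounds in distilled water, given iv via the femoral vein in 0.1 mL/kg. Four to six doses between 0.01 and 3 mg/kg, 10–30 min apart. Percent change in LV dP/dt max over the initial value; ED50 taken from the dose-response curve.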

[3] = species on record: Cavia porcellus; experiment: Positive inotropic activity in spontaneously beating guinea pig atria; format: functional, organism-based
Summary of the method: (§3)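 Guinea pig atria, spontaneously beating, in Ringer solution at 32 °C gassed with 95% O2/5% CO2. Isometric force recorded at 0.5–1 g initial tension after 30 min stabilization. Compounds in water or propylene glycol given cumulatively at 0.01–30 μg/mL, with 7 min contact per dose. EC50 for a 50% force increase taken graphically from the dose-response curve, in triplicate.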

[4] = Acute toxicity in mice when administered intraperitoneally; format: organism-based; details: mouse, in vivo, ip
Summary of the method: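 Mice (18-20 g), either sex; compound dissolved in distilled water or suspended in 0.5% (carboxymethyl)cellulose, injected ip at 10, 30, 100, 300 and 1000 mg/kg (1 mL/100 g body weight). Animals observed for 48 h. Approximate LD50 calculated by the Campbell and Richter method.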

[5] = tested on: Felis catus; experiment: Effective dose for lowering of blood pressure in anesthetized cat when administered intravenously; NA=Not active; format: functional, organism-based; summary of the method: as §1
[6] = species on record: Cavia porcellus; experiment: Positive inotropic activity was assessed in spontaneously beating guinea pig atria; NA=Not active; format: functional, organism-based; summary of the method: as §3
[7] = tested on: Canis familiaris; experiment: Percent increase of heart rate in anesthetized dogs at a dose of 0.1 mg/kg; format: functional, Canis lupus familiaris
Summary of the method: (§4)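 Anesthesia was pentobarbital sodium 35 mg/kg iv, maintained with pentobarbitone 3–5 mg/kg per h. Male mongrel dogs, 10–18 kg, intubated for spontaneous breathing. Aqueous solutions were given iv via the femoral vein at 0.1 mL/kg, in escalating doses with 10–30 min between doses. Mean BP fall and percent heart-rate increase were recorded at each dose, with lead II ECG.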

[8] = tested on: Canis familiaris; experiment: Percent increase of heart rate in anesthetized dogs at a dose of 0.3 mg/kg; format: functional, Canis lupus familiaris; summary of the method: as §4
[9] = tested on: Canis familiaris; experiment: Percent increase of heart rate in anesthetized dogs at a dose of 1 mg/kg; format: functional, Canis lupus familiaris; summary of the method: as §4
[10] = tested on: Canis familiaris; experiment: Fall in mean blood pressure in anesthetized dogs at a dose of 0.1 mg/kg; format: functional, Canis lupus familiaris; summary of the method: as §4
[11] = tested on: Canis familiaris; experiment: Fall in mean blood pressure in anesthetized dogs at a dose of 0.3 mg/kg; format: functional, Canis lupus familiaris; summary of the method: as §4
[12] = tested on: Canis familiaris; experiment: Fall in mean blood pressure in anesthetized dogs at a dose of 1 mg/kg; format: functional, Canis lupus familiaris; summary of the method: as §4
[13] = tested on: Canis familiaris; experiment: Percent increase of heart rate in anesthetized dogs at a dose of 0.03 mg/kg; format: functional, Canis lupus familiaris; summary of the method: as §4
[14] = species on record: Canis familiaris; experiment: (§5) Percent increase in LV dP/dt max; format: functional, Canis lupus familiaris; summary of the method: as §2
[15] = species on record: Canis familiaris; experiment: as §5; format: functional, Canis lupus familiaris; summary of the method: as §2; remark: listed apart in the source
[16] = species on record: Canis familiaris; experiment: as §5; format: functional, Canis lupus familiaris; summary of the method: as §2; remark: listed apart in the source
[17] = species on record: Canis familiaris; experiment: as §5; format: functional, Canis lupus familiaris; summary of the method: as §2; remark: listed apart in the source

Compound | ED20 [1] | ED50 [2] | EC50 [3] | LD50 [4] | ED20 [5] | EC50 [6] | also measured
C=C[C@@]1(C)CC(=O)[C@]2(O)C3(C)C(C(OC(=O)CCCN4CCN(C)CC4)C(O)[C@@]2(C)O1)C(C)(C)CC[C@@H]3O.Cl (stereo partly drawn) | 1 mg/kg | 0.41 mg/kg | 0.2 µg/mL | 65 mg/kg | – | – | –
C=C[C@@]1(C)CC(=O)[C@]2(O)C3(C)C(C(O)C(OC(=O)CN4C(C)CCCC4C)[C@@]2(C)O1)C(C)(C)CC[C@@H]3O.Cl (stereo partly drawn) | – | – | – | – | inactive | Not Active | –
C=C[C@@]1(C)CC(=O)[C@]2(O)C3(C)C(C(OC(=O)CCN4CCOCC4)C(O)[C@@]2(C)O1)C(C)(C)CC[C@@H]3O.Cl (stereo partly drawn) | – | – | – | – | inactive | Not Active | –
C=C[C@@]1(C)CC(=O)[C@]2(O)C3(C)C(C(O)C(OC(=O)C(C)N4CCOCC4)[C@@]2(C)O1)C(C)(C)CC[C@@H]3O.Cl (stereo partly drawn) | 2 mg/kg | 0.04 mg/kg | 0.27 µg/mL | 30 mg/kg | – | – | –
C=C[C@@]1(C)CC(=O)[C@]2(O)C3(C)C(C(O)C(OC(=O)CN4CCC(O)(c5ccccc5)CC4)[C@@]2(C)O1)C(C)(C)CC[C@@H]3O.Cl (stereo partly drawn) | – | – | – | – | inactive | Not Active | –
C=C[C@@]1(C)CC(=O)[C@]2(O)C3(C)C(C(OC(=O)CN(CC)CC)C(O)[C@@]2(C)O1)C(C)(C)CC[C@@H]3O.Cl (stereo partly drawn) | – | – | – | – | inactive | Not Active | –
C=C[C@@]1(C)CC(=O)[C@]2(O)C3(C)C(C(OC(=O)CN4CCC(O)CC4)C(O)[C@@]2(C)O1)C(C)(C)CC[C@@H]3O.Cl (stereo partly drawn) | – | – | 3 µg/mL | – | inactive | – | –
C=C[C@@]1(C)CC(=O)[C@]2(O)C3(C)C(C(O)C(OC(=O)CN(CC(=O)OC4C(O)C5C(C)(C)CC[C@H](O)C5(C)[C@@]5(O)C(=O)C[C@](C)(C=C)O[C@]45C)Cc4ccccc4)[C@@]2(C)O1)C(C)(C)CC[C@@H]3O (stereo partly drawn) | – | – | – | – | inactive | Not Active | –
C=C[C@@]1(C)CC(=O)[C@]2(O)C3(C)C(C(O)C(OC(=O)CN4CCOCC4)[C@@]2(C)O1)C(C)(C)CC[C@@H]3O.Cl (stereo partly drawn) | – | 0.035 mg/kg | 0.35 µg/mL | 25 mg/kg | – | – | –
C=C[C@@]1(C)CC(=O)[C@]2(O)C3(C)C(C(O)C(OC(=O)CNC(=O)OC(C)(C)C)[C@@]2(C)O1)C(C)(C)CC[C@@H]3O (stereo partly drawn) | – | – | 9.2 µg/mL (≈ 17.5 µM) | – | inactive | – | –
C=C[C@@]1(C)CC(=O)[C@]2(O)C3(C)C(C(OC(=O)CCN4CCCCC4)C(O)[C@@]2(C)O1)C(C)(C)CC[C@@H]3O.Cl (stereo partly drawn) | 1 mg/kg | 0.3 mg/kg | 0.5 µg/mL | 30 mg/kg | – | – | –
C=C[C@@]1(C)CC(=O)[C@]2(O)[C@@]3(C)[C@@H](O)CCC(C)(C)[C@@H]3[C@H](O)[C@H](OC(C)=O)[C@@]2(C)O1 [COLFORSIN] | 0.038 mg/kg | 0.007 mg/kg | 0.02 µg/mL (≈ 0.0487 µM) | 92 mg/kg | – | – | –
C=C[C@@]1(C)CC(=O)[C@]2(O)C3(C)C(C(OC(=O)CN4CCCCC4)C(O)[C@@]2(C)O1)C(C)(C)CC[C@@H]3O.Cl (stereo partly drawn) | 3 mg/kg | 0.052 mg/kg | 1.8 µg/mL | 85 mg/kg | – | – | Heart rate [7]: 8.8%; Heart rate [8]: 9.8%; Heart rate [9]: 13.8%; BP [10]: 8.8 mmHg; BP [11]: 30.2 mmHg; BP [12]: 72 mmHg; Heart rate [13]: 6.2%; Activity [14]: 64%; Activity [15]: 94%; Activity [16]: 123%; Activity [17]: 48%
C=C[C@@]1(C)CC(=O)[C@]2(O)C3(C)C(C(OC(=O)Cn4c(=O)c5c(ncn5COCCOC)n(C)c4=O)C(O)[C@@]2(C)O1)C(C)(C)CC[C@@H]3O (stereo partly drawn) | – | – | – | – | inactive | Not Active | –
C=C[C@@]1(C)CC(=O)[C@]2(O)C3(C)C(C(OC(=O)CN4C(C)CCCC4C)C(O)[C@@]2(C)O1)C(C)(C)CC[C@@H]3O.Cl (stereo partly drawn) | – | – | – | – | inactive | Not Active | –
C=C[C@@]1(C)CC(=O)[C@]2(O)C3(C)C(C(OC(=O)CN4CCC(C)CC4)C(O)[C@@]2(C)O1)C(C)(C)CC[C@@H]3O.Cl (stereo partly drawn) | – | – | 2.6 µg/mL | – | inactive | – | –
C=C[C@@]1(C)CC(=O)[C@]2(O)C3(C)C(C(OC(=O)CN4CCOCC4)C(O)[C@@]2(C)O1)C(C)(C)CC[C@@H]3O.Cl (stereo partly drawn) | 3 mg/kg | 0.11 mg/kg | 0.5 µg/mL | 82.5 mg/kg | – | – | –
